Active and inactive are the calls of the source. The calls are words filed in the database; no cut-off is given here.
Key:
[1] = system: Plasmodium falciparum; assay: Antimalarial activity against chloroquine-resistant and mefloquine-sensitive Plasmodium falciparum W2 infected in human O-positive erythrocytes assessed as inhibition of parasite growth by [3H]hypoxanthine incorporation assay; type: functional, organism-based
How it was run: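 Compounds were tested at several concentrations, diluted in 4% DMSO/RPMI without hypoxanthine, with mefloquine as control. Growth was measured by 3H-hypoxanthine uptake versus untreated wells. Triplicate, means ± SD of three independent experiments.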

[2] = Cytotoxicity against BALB/c mouse splenocytes assessed as [3H]thymidine incorporation after 24 hrs by beta counting; type: cell-based, Splenocyte; conditions: read-out: LC50
How it was run: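 BALB/c splenocytes, 6 × 10^5 cells/well, in DMEM + 10% FCS + 50 μg/mL gentamycin. Compounds were tested at five concentrations in triplicate. 3H-thymidine (1 μCi/well) was added, followed by 24 h at 37 °C, 5% CO2, then β-counting. Cytotoxicity was taken relative to untreated cultures and LC50 derived. Means ± SD of three experiments.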

[3] = Selectivity index, ratio of LC50 for mouse splenocytes to IC50 for chloroquine-resistant and mefloquine-sensitive Plasmodium falciparum W2
How it was run: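 SI = splenocyte LC50 (3H-thymidine assay) divided by W2 P. falciparum IC50 (3H-hypoxanthine assay), each from three independent experiments.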

[4] = system: Plasmodium berghei; assay: Antimalarial activity against Plasmodium berghei NK65 infected in mouse assessed as reduction of parasitemia level at 50 to 100 mg/kg, ip qd for 4 days by optical microscopy analysis; type: functional, organism-based
How it was run: (§1)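 Male Swiss mice (5-week-old, SPF), groups of five, infected with P. berghei NK65 (line kept by weekly ip blood passage of 10^6 infected RBC). Dosing ip, 200 μL, daily for four consecutive days from the first day of infection, in saline + 10% DMSO. Comparators were chloroquine 50 mg/kg and 10% DMSO/saline mock. Survival was monitored to day 24.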

[5] = system: Plasmodium berghei; assay: Antimalarial activity against Plasmodium berghei NK65 infected in mouse assessed as reduction of host mortality at 50 to 100 mg/kg, ip qd for 4 days measured on day 7; type: functional, organism-based; how it was run: as §1
[6] = system: Plasmodium berghei; assay: Antimalarial activity against Plasmodium berghei NK65 infected in mouse assessed as reduction of parasitemia level at 50 to 100 mg/kg, ip qd for 4 days measured on day 8 postinfection by optical microscopy analysis; type: functional; set-up: scale not given: the % may be the effect or the level left; conditions: dose mg/kg 50-100; route intraperitoneal; how it was run: as §1
[7] = system: Plasmodium berghei; assay: Antimalarial activity against Plasmodium berghei NK65 infected in mouse assessed as reduction of host mortality at 100 mg/kg, ip qd for 4 days measured on day 24 postinfection; type: functional; set-up: scale not given: the % may be the effect or the level left; conditions: route intraperitoneal; how it was run: as §1
[8] = system: Plasmodium berghei; assay: Antimalarial activity against Plasmodium berghei NK65 infected in mouse assessed as reduction of parasitemia level at 50 mg/kg, ip qd for 4 days by optical microscopy analysis; type: functional, organism-based; set-up: dose 50 mg/kg
How it was run: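 Male SPF Swiss mice, 5 weeks old, infected with P. berghei NK65 (line kept by weekly ip blood passage of 10^6 infected RBC). Groups of five were dosed ip daily for 4 days from the first day of infection, in 200 μL saline plus 10% DMSO. Chloroquine 50 mg/kg and vehicle served as controls. Parasitemia was counted by microscopy on methanol-fixed, fast-panoptic-stained blood smears on days 4–8. Reduction was calculated versus vehicle. Two replicate experiments were run.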

SMILES | IC50 [1] | CC50 at 24 h [2] | Ratio LC50/IC50 [3] | Activity [4] | Activity [5] | Activity [6] | Activity [7] | Activity [8]
C[C@]12C(=O)C=CC=C1[C@@H](O)C[C@@H]1[C@@H]2CC[C@@]2(O)C(=O)O[C@@]3(C)[C@H]4C[C@]5(C)[C@@H](CO[C@@]16O[C@]23[C@H]5C6=O)C(=O)O4 [PHYSALIN G] | 6.7 µM | 37.5 µM | 5.6 |  |  |  |  | 
C[C@@]12C[C@H]3OC(=O)[C@@H]1CO[C@]14O[C@]5([C@H]2C1=O)[C@@](O)(CC[C@H]1[C@H]4C[C@H]2O[C@]24CC=CC(=O)[C@]14C)C(=O)O[C@@]35C [PHYSALIN F] | 2.2 µM | 13.3 µM | 5.94 | inactive | Active |  |  | 
C[C@]12C(=O)C=CCC1=CC[C@@H]1[C@@H]2CC[C@]2(O)C(=O)O[C@@]3(C)[C@H]4C[C@]5(C)[C@@H](CO[C@@]16O[C@@]32[C@H]5C6=O)C(=O)O4 [PHYSALIN B] | 2.8 µM | 33.9 µM | 12.3 |  |  |  |  | 
OC(c1cc(C(F)(F)F)nc2c(C(F)(F)F)cccc12)C1CCCCN1 (centres undefined) [MEFLOQUINE] |  | 9.5 µM | 238 |  |  |  |  | 
C[C@@]12C[C@H]3OC(=O)[C@@H]1CO[C@@]14O[C@]5([C@H]2C1=O)[C@@](O)(CC[C@H]1[C@H]4C[C@@H](O)[C@@]2(O)CC=CC(=O)[C@]12C)C(=O)O[C@@]35C [PHYSALIN D] | 55 µM | 570 µM | 10.4 |  |  | 65% | 25% | 
CCN(CC)CCCC(C)Nc1ccnc2cc(Cl)ccc12 (centres undefined) |  |  |  |  |  |  |  | Active
